Results filed as inconclusive are left out.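 How the source made its calls, unless noted: active means RAM network inhibition above 8.4% in each of two replicates, 3 SD over the compound average; inconclusive means above 8.4% inhibition in only one replicate; inactive means 8.4% inhibition or less in each replicate.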
Tests used:
[1] = S. cerevisiae growth inhibition in permissive medium (OD615), pilot counter-assay for S. cerevisiae lifespan shortening project, permissive growth control (AID 705;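 active means growth inhibition above 25% in both replicates, a cutoff set 3 SD above the mean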); details: OD615, 24 h, at 10 µM, hits give high values
Method in brief: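 System: Engineered DeaD yeast | Buffer or medium: SC raffinose/galactose permissive medium | Doses: 10 µM single dose, 0.25% DMSO | Times: 24 h exposure, 30 °C | Measured by: OD615 turbidity read | Read-out: Yeast growth inhibition indicated by reduced 24 h OD615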

[2] = S. cerevisiae growth inhibition in restrictive medium, OD615, pilot screen, restrictive growth control, yeast lifespan reduction project (AID 706;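 active means growth inhibition above a set limit, 3 SD over mean compound inhibition, in both replicates, cut at about 43% in these data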;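 further: modified DeaD lifespan yeast strain shifted to restrictive glucose medium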); details: OD615, 48 h, at 10 µM, hits give high values
Method in brief: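 Assay system: engineered S. cerevisiae DeaD strain; Buffer or medium: CSMM-D glucose medium; Dosing: 10 µM compound, 0.25% DMSO; Times: cell pre-growth 4 h, compound exposure 48 h, 30 °C; Detection: absorbance (optical density) measured at 615 nm.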

[3] = doxorubicin toxicity protection in MRP-1 cells – H69AR cells, CellTiter-Glo, duplicate, MRP-1 activator project, pilot screen (AID 807;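 active means viability increase at or above a cutoff of the median across tested compounds plus 3 SD, cut at about 8.5% in these data, passing the limit was not always enough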;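 further: compound pretreatment 18-22 h then 72 h combined with doxorubicin; 0% = doxorubicin alone and 100% = vehicle without doxorubicin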); details: H69AR viability with doxorubicin, CellTiter-Glo luminescence; at 10 µM; hits give high values
[4] = viability of HCT116 without oncogenic beta-catenin – human colon tumor cells, pilot screen (AID 823;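 active means cell viability at or below a set limit in both duplicate runs, the limit being the all-compound median minus 4 SD, cut at about 23% in these data, passing the limit was not always enough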;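 further: 0% = wells killed by 20 µM Hyamine and 100% = untreated DMSO cell wells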); details: HCT116 beta-catenin knockout viability, CellTiter-Glo, 60 h; at 10 µM; hits give low values
[5] = viability of PTEN-null HCT116 cells – cell-based, HCT116 clonal line, CellTiter-Glo, pilot screen (AID 824;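 active means viability at or below 27.92% in each of two runs, the all-compound median minus 4 SD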;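 further: 0% = 20 µM Hyamine control and 100% = vehicle cell control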); details: HCT116 PTEN-deleted viability, 60 h, at 10 µM, hits give low values
[6] = RAM pathway blockade in budding yeast – dse1pr::URA3 reporter, 5-FOA selection, pilot screen (AID 869;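 active means inhibition over a set limit, the all-compound mean plus 3 SD, in both replicate runs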;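 further: 0% = DMSO wells with no growth and 100% = 10 µM 1-NA-PP1 with full growth; RAM network block rescues cells from 5-FOA so hits raise OD615 growth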); details: S. cerevisiae dse1pr::URA3 5-FOA growth, OD615, 2 d; at 10 µM; hits give high values; strain carries analog-sensitive mutant Cbk1 kinase
[7] = RAM signaling pathway blockade in yeast – S. cerevisiae, Pdr1DBD-CYC8 efflux-inhibited sensitized strain, primary screen (AID 1298);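 further: 0% = DMSO untreated cells without growth and 100% = 10 µM 1-NA-PP1 full growth; higher means more yeast growth rescued from 5-FOA killing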; details: S. cerevisiae cbk1-as DSE1-URA3 strain, 5-FOA growth OD615, 2 d; at 50 µM; hits give high values

CCOC(=O)Cn1c(C)nc2ccccc21
inactive: growth inhibition [1] -14% | growth inhibition [2] -14% | viability increase [3] -1.63% | viability [4] 102% | viability [5] 105% | inhibition [6] 1.29% | RAM network inhibition [7] 1.95%

COc1ccc(NC(=O)NCCCN2CCc3ccccc3C2)cc1
inactive: growth inhibition [1] 3.62% | growth inhibition [2] 0.72% | viability increase [3] -2.53% | viability [4] 97.3% | viability [5] 98.2% | inhibition [6] 1.15% | RAM network inhibition [7] -1.19%

CCOC(=O)C(C)Sc1nnc(Cc2cc(=O)[nH]c(=O)[nH]2)n1-c1cccc(OC)c1 (configuration not stated)
inactive: growth inhibition [1] -8.94% | growth inhibition [2] -10% | viability increase [3] 0.04% | viability [4] 101% | viability [5] 96.9% | inhibition [6] 0.395% | RAM network inhibition [7] -1.47%

COc1cc(C2N(c3ccccc3)CCN2c2ccccc2)ccc1OC(C)=O
inactive: growth inhibition [1] -18.8% | growth inhibition [2] -13.6% | viability increase [3] 0.59% | viability [4] 96.3% | viability [5] 94.5% | inhibition [6] 0.44% | RAM network inhibition [7] 2.35%

CCOC(=O)N1CCC(Nc2cc(C)nc3c(-c4ccccc4OC)c(C)nn23)CC1
inactive: growth inhibition [1] -2.85% | growth inhibition [2] -0.57% | viability increase [3] -6.98% | viability [4] 81.3% | viability [5] 67.8% | inhibition [6] 0.325% | RAM network inhibition [7] 4.72%

COC(=O)CSc1nc2ccccc2o1
inactive: growth inhibition [1] -7.46% | growth inhibition [2] -18.7% | viability increase [3] -1.43% | viability [4] 97.8% | viability [5] 96.3% | inhibition [6] 1.3% | RAM network inhibition [7] 1.45%

CCC(CC)c1nnc(NC(=O)c2c(-c3ccccc3)noc2C)s1
inactive: growth inhibition [1] -10.7% | growth inhibition [2] 3.94% | viability increase [3] -1.44% | viability [4] 90.2% | viability [5] 93.9% | inhibition [6] 0.27% | RAM network inhibition [7] 2.57%

CNC(=O)c1c(N)sc2c1CCCCC2
inactive: growth inhibition [1] -2.01% | growth inhibition [2] 8.19% | viability increase [3] -3.12% | viability [4] 88.8% | viability [5] 88.1% | inhibition [6] 1.19% | RAM network inhibition [7] 4.13%

CCN(CC)CC(=O)Nc1cc(C)c2c(=O)oc3ccccc3c2n1
inactive: growth inhibition [1] -15.1% | growth inhibition [2] -19.2% | viability increase [3] -3.1% | viability [4] 96.1% | viability [5] 91.6% | inhibition [6] 1.04% | RAM network inhibition [7] 6.81%

COc1ccccc1C1NC(=O)NC(C)=C1C(=O)OC1CCCCC1 (configuration not stated)
inactive: growth inhibition [1] -4.16% | growth inhibition [2] -6.71% | viability increase [3] 0.87% | viability [4] 97.5% | viability [5] 92.3% | inhibition [6] 2.65% | RAM network inhibition [7] 2.9%

CC(CNC(=O)C1CCCCC1)NC(=O)C1CCCCC1 (configuration not stated)
inactive: growth inhibition [1] -7.69% | growth inhibition [2] -6.86% | viability increase [3] 0.64% | viability [4] 89.6% | viability [5] 92.5% | inhibition [6] 0.08% | RAM network inhibition [7] 4%

O=C(Cn1c(S(=O)(=O)Cc2ccccc2)nc2ccccc21)N1CCCCC1
inactive: growth inhibition [1] -5.32% | growth inhibition [2] 2.88% | viability increase [3] -6.5% | viability [4] 107% | viability [5] 99.3% | inhibition [6] -0.04% | RAM network inhibition [7] 3.73%

COc1cc(C(=O)Nc2ccc(N(C)C)cc2)cc(OC)c1OC
inactive: growth inhibition [1] -13.9% | growth inhibition [2] -11.7% | viability increase [3] -5.23% | viability [4] 82.2% | viability [5] 82.9% | inhibition [6] 1.14% | RAM network inhibition [7] 2.49%

COc1ccc(OC)c(CCNC(=O)CN2C(=O)CC(C)(C)S(=O)(=O)c3ccccc32)c1
inactive: growth inhibition [1] -4.35% | growth inhibition [2] -14.1% | viability increase [3] -2.6% | viability [4] 101% | viability [5] 92.3% | inhibition [6] -0.045% | RAM network inhibition [7] 2.76%

Cc1cccc(CCNC(=O)CN(C)S(=O)(=O)c2ccc3c(c2)c(=O)n(C)c(=O)n3C)c1
inactive: growth inhibition [1] -12.1% | growth inhibition [2] -22.2% | viability increase [3] -0.92% | viability [4] 102% | viability [5] 90.4% | inhibition [6] 1.75% | RAM network inhibition [7] 2.91%

Cc1cc(C)c(C#N)c(SCC(=O)c2cccs2)n1
inactive: growth inhibition [1] -9.34% | growth inhibition [2] 1.01% | viability increase [3] -4.41% | viability [4] 78% | viability [5] 84.8% | inhibition [6] 1.6% | RAM network inhibition [7] 0.97%

COc1ccc(NC(=O)Nc2ccc(OCC(=O)N3CCOCC3)cc2)cc1OC
inactive: growth inhibition [1] -13% | growth inhibition [2] -1.38% | viability increase [3] -2.34% | viability [4] 88.4% | viability [5] 90.5% | inhibition [6] 0.595% | RAM network inhibition [7] 0.11%

CC(C)c1nnc(NC(=O)CN2C(=O)c3ccccc3C2=O)s1
inactive: growth inhibition [1] -5.71% | growth inhibition [2] -6.92% | viability increase [3] -1.95% | viability [4] 96.3% | viability [5] 89.1% | inhibition [6] 1.61% | RAM network inhibition [7] 3.84%

N#Cc1ccccc1Cn1c(=O)n(-c2ccc(CC(=O)NCc3ccco3)cc2)c(=O)c2sccc21
inactive: growth inhibition [1] -3.44% | growth inhibition [2] 3.28% | viability increase [3] -1.7% | viability [4] 97.8% | viability [5] 99.6% | inhibition [6] 2.13% | RAM network inhibition [7] 4.46%

CCn1nnnc1-c1ccc(OC)c(S(=O)(=O)NCCc2ccccc2)c1
inactive: growth inhibition [1] 2.78% | growth inhibition [2] 2.87% | viability increase [3] 0.85% | viability [4] 93.5% | viability [5] 97.3% | inhibition [6] 0.03% | RAM network inhibition [7] 1.98%

O=C1C2ON(c3ccccc3)C(c3ccncc3)C2C(=O)N1c1ccc(N2CCOCC2)cc1 (configuration not stated)
inactive: growth inhibition [1] -13.7% | growth inhibition [2] 0.35% | viability increase [3] -0.72% | viability [4] 104% | viability [5] 103% | inhibition [6] 2.51% | RAM network inhibition [7] 0.47%

CCOc1ccccc1NC(=O)C1Cc2ccccc2CN1S(C)(=O)=O (configuration not stated)
inactive: growth inhibition [1] -8.32% | growth inhibition [2] -7.46% | viability increase [3] -5.66% | viability [4] 82.9% | viability [5] 80.6% | inhibition [6] 0.37% | RAM network inhibition [7] 3%

O=C(NCc1ccccc1)c1ccc2c(c1)OCCO2
inactive: growth inhibition [1] 3.26% | growth inhibition [2] 5.53% | viability increase [3] -1.83% | viability [4] 101% | viability [5] 101% | inhibition [6] 1.48% | RAM network inhibition [7] 0.51%

CCNCCNC(=O)c1c(O)c2cccc3c2n(c1=O)CCC3
inactive: growth inhibition [1] -22.8% | growth inhibition [2] -19% | viability increase [3] -3.02% | viability [4] 82.6% | viability [5] 93.7% | inhibition [6] 0.7% | RAM network inhibition [7] 0.57%

COC(=O)C(C)Sc1nnc(Cc2cc(=O)[nH]c(=O)[nH]2)n1-c1cccc(OC)c1 (configuration not stated)
inactive: growth inhibition [1] -7.95% | growth inhibition [2] -0.1% | viability increase [3] 0.21% | viability [4] 104% | viability [5] 108% | inhibition [6] 2.8% | RAM network inhibition [7] 3%

COc1ccc(C(=S)N(C)C)cc1OC
inactive: growth inhibition [1] 11.9% | growth inhibition [2] 16.9% | viability increase [3] -0.25% | viability [4] 98.8% | viability [5] 98.6% | inhibition [6] 3.66% | RAM network inhibition [7] 1.53%

Brc1ccc(-c2nnc(-c3ccccc3Br)o2)cc1
inactive: growth inhibition [1] 0.385% | growth inhibition [2] -1.09% | viability increase [3] -1.12% | viability [4] 87.9% | viability [5] 79.2% | inhibition [6] 2.09% | RAM network inhibition [7] 11.3%

CCCc1cc(C(=O)NCc2cccs2)no1
inactive: growth inhibition [1] -11.4% | growth inhibition [2] 21.3% | viability increase [3] -3.29% | viability [4] 101% | viability [5] 94.1% | inhibition [6] 1.34% | RAM network inhibition [7] 0.74%

COCc1cc(C)nc(SCC(=O)Nc2cccc3cccnc23)c1C#N
inactive: growth inhibition [1] -15.3% | growth inhibition [2] -12.6% | viability increase [3] -1.44% | viability [4] 88.1% | viability [5] 86.4% | inhibition [6] 1.2% | RAM network inhibition [7] 8.57%

Clc1ccc(C=NC23CN4CN(CN(C4)C2)C3)cc1
inactive: growth inhibition [1] 8.77% | growth inhibition [2] 6.34% | viability increase [3] -1.39% | viability [4] 102% | viability [5] 90.3% | inhibition [6] 1.11% | RAM network inhibition [7] 0.19%

CC1CCCCC1NC(=O)c1nnc(Cc2ccc(Cl)cc2)o1 (configuration not stated)
inactive: growth inhibition [1] -9.84% | growth inhibition [2] -0.745% | viability increase [3] 3.87% | viability [4] 104% | viability [5] 90.8% | inhibition [6] 1.07% | RAM network inhibition [7] 9.76%

COC(=O)c1cc(=O)nc2scc(C)n12
inactive: growth inhibition [1] -13% | growth inhibition [2] -18.9% | viability increase [3] -0.3% | viability [4] 103% | viability [5] 99.5% | inhibition [6] 0.885% | RAM network inhibition [7] 4.74%

Cc1cc2nsnc2c(S(=O)(=O)NCC(=O)O)c1C
inactive: growth inhibition [1] -7.75% | growth inhibition [2] -1.79% | viability increase [3] 1.73% | viability [4] 100% | viability [5] 102% | inhibition [6] 2.25% | RAM network inhibition [7] 0.2%

FC(F)(F)c1cccc(-c2ccc(-c3csnn3)o2)c1
inactive: growth inhibition [1] -0.85% | growth inhibition [2] 6.13% | viability increase [3] -0.47% | viability [4] 82.2% | viability [5] 83.6% | inhibition [6] 1.4% | RAM network inhibition [7] 9.48%

Cc1cccc(NC(=O)CN2C(=O)COc3ccc(Cl)cc32)c1C
inactive: growth inhibition [1] -3.47% | growth inhibition [2] -2.44% | viability increase [3] -0.9% | viability [4] 87.5% | viability [5] 85.8% | inhibition [6] 2.24% | RAM network inhibition [7] 4.67%

CCOC(=O)c1cc2c(=O)n3ccccc3nc2n(C(C)C)c1=NC(=O)c1ccncc1
inactive: growth inhibition [1] 6.47% | growth inhibition [2] 4.03% | viability increase [3] -1.27% | viability [4] 98.3% | viability [5] 94.7% | inhibition [6] -0.45% | RAM network inhibition [7] -0.58%
